The text below walks through data of ChEMBL document CHEMBL4433207, “Novel Isoxazole Derivatives with Potent FXR Agonistic Activity Prevent Acetaminophen-Induced Liver Injury” (ACS Med Chem Lett, 2019).

The source made the active and inactive calls. The calls are words filed in the database; no cut-off is given here.

Assay [1] has as its target T1, Oxysterols receptor LXR-beta (Homo sapiens) (UniProt P55055).
T1 sequence (whole entry): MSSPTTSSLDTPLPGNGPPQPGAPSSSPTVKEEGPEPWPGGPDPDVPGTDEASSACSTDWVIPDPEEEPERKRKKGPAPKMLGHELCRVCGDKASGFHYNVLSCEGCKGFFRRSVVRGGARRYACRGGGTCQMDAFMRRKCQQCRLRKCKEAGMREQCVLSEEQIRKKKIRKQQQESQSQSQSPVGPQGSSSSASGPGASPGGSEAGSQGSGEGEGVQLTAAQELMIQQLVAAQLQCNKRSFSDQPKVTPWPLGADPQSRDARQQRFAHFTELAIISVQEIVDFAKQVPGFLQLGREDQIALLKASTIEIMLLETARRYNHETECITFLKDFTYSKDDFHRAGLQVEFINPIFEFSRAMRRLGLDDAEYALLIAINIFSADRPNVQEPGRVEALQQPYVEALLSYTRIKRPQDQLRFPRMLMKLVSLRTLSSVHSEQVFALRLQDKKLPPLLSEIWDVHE
Description: Transactivation of Gal4-fused LXRbeta LBD (unknown origin) expressed in HepG2 cells at 10 uM after 18 hrs by dual-glo luciferase assay. Format: cell-based.

The target of assay [2] is T2, Peroxisome proliferator-activated receptor gamma (Homo sapiens) (UniProt P37231).
T2 sequence (whole entry): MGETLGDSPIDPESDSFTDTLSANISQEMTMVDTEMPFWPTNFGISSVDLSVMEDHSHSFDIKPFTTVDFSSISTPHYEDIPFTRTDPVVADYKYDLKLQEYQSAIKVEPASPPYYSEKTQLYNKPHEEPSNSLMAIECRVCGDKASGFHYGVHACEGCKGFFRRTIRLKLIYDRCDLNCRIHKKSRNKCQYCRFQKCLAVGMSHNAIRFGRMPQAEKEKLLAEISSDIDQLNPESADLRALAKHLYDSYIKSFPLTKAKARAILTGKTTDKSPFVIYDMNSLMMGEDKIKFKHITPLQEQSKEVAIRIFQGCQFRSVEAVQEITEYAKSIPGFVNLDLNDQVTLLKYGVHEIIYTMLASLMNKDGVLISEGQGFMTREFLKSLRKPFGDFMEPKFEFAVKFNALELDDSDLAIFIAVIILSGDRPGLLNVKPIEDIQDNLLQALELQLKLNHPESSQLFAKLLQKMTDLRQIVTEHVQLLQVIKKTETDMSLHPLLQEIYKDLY
Description: Transactivation of Gal4-fused PPARgamma LBD (unknown origin) expressed in HepG2 cells at 10 uM after 18 hrs by dual-glo luciferase assay. Format: cell-based.

Assay [3] deals with Mus musculus. Briefly: In-vivo agonist activity at FXR in C57BL/6N N mouse assessed as upregulation of SHP mRNA level at 10 mg/kg, po dosed daily via gavage for 3 days by RT-PCR analysis. Format: functional, organism-based. An outline of the steps: (§1)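 Mice dosed 10 mg/kg daily for 3 days, by gavage or i.p. Total liver RNA analysed by quantitative real-time PCR for SHP or BSEP mRNA, normalized to GAPDH mRNA; mean ± SEM of four mice per group.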

In assay [4] the test system is Mus musculus. Briefly: In-vivo agonist activity at FXR in C57BL/6N N mouse assessed as upregulation of BSEP mRNA level at 10 mg/kg, po dosed daily via gavage for 3 days by RT-PCR analysis. Format: functional, organism-based. An outline of the steps:
as §1

The subject of assay [5] is Mus musculus. Description: Hepatoprotective activity against APAP-induced acute liver injury in C57BL/6N mouse assessed as reduction in plasma ALT levels at 30 mg/kg, po administered 45 mins after APAP challenge. The class given is functional, organism-based. The method, boiled down:
(§2)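 C57Bl6 mice given a single 500 mg/kg APAP dose, with test agent at 30 mg/kg; surviving mice sacrificed 24 h later, blood and liver collected. Endpoints: serum AST/ALT, liver H&E histology, hepatic Ugt1a1/Ugt2b1/Sult1a1 mRNA, hepatic GSH, SOD activity and MDA, and plasma APAP, APAP-glucuronide and APAP-sulfate by LC–MS/MS. Mean ± SEM, 5–8 animals per group.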

Assay [6] has as its system Mus musculus. Description: Hepatoprotective activity against APAP-induced acute liver injury in C57BL/6N mouse assessed as reduction in liver necrosis at 30 mg/kg, po administered 45 mins after APAP challenge by H and E staining based microscopic method. The class given is functional, organism-based. The method, boiled down: as §2
For assay [7], the system named is Mus musculus. Briefly: Hepatoprotective activity against APAP-induced acute liver injury in C57BL/6N mouse assessed as upregulation of UGT1A1 mRNA levels at 30 mg/kg, po administered 45 mins after APAP challenge. The class given is functional, organism-based. An outline of the steps: as §2
Assay [8] has as its system Mus musculus. Description: Hepatoprotective activity against APAP-induced acute liver injury in C57BL/6N mouse assessed as upregulation of UGT2B1 mRNA levels at 30 mg/kg, po administered 45 mins after APAP challenge. The class given is functional, organism-based. The method, boiled down:
as §2

Assay [9] relates to Mus musculus. Description: Hepatoprotective activity against APAP-induced acute liver injury in C57BL/6N mouse assessed as increase in GSH levels at 30 mg/kg, po administered 45 mins after APAP challenge. Format: functional, organism-based. An outline of the steps:
as §2

Assay [10] deals with Mus musculus. Description: Hepatoprotective activity against APAP-induced acute liver injury in C57BL/6N mouse assessed as reduction in lipid peroxidation by measuring MDA levels at 30 mg/kg, po administered 45 mins after APAP challenge. The class given is functional, organism-based. The method, boiled down:
as §2

The test system of assay [11] is Mus musculus. Description: Hepatoprotective activity against APAP-induced acute liver injury in C57BL/6N mouse assessed as APAP plasma concentration at 30 mg/kg, po administered 45 min after APAP challenge by LC-MS/MS analysis (reference value: 1000 nM). Format: functional, organism-based. The method, boiled down: as §2
Assay [12] deals with Mus musculus. Description: Hepatoprotective activity against APAP-induced acute liver injury in C57BL/6N mouse assessed as increase in APAP metabolism by measuring increase in APAP-glucuronide level at 30 mg/kg, po administered 45 min after APAP challenge by LC-MS/MS analysis. Format: functional, organism-based. An outline of the steps: as §2
Assay [13] deals with Mus musculus. Description: Hepatoprotective activity against APAP-induced acute liver injury in C57BL/6N mouse assessed as increase in APAP metabolism by measuring increase in APAP-sulfate level at 30 mg/kg, po administered 45 min after APAP challenge by LC-MS/MS analysis. The class given is functional, organism-based. The method, boiled down: as §2
Assay [14] deals with Mus musculus. Description: In-vivo agonist activity at FXR in C57BL/6N N mouse assessed as upregulation of SHP mRNA level at 10 mg/kg, ip dosed daily […] for 3 days by RT-PCR analysis. Format: functional, organism-based. The method, boiled down:
as §1

Assay [15] deals with Mus musculus. Description: In-vivo agonist activity at FXR in C57BL/6N N mouse assessed as upregulation of BSEP mRNA level at 10 mg/kg, ip dosed daily […] for 3 days by RT-PCR analysis. The class given is functional, organism-based. The method, boiled down: as §1

As for `CC(C)c1onc(-c2c(Cl)cccc2Cl)c1COc1ccc(COc2ccc(C(=O)O)cc2)cc1`, the result in assay [1] and in assay [2] was inactive. For the same molecule, the outcome in the assay on Mus musculus [3], in the assay with Mus musculus [4], in the assay on Mus musculus [5], with Mus musculus [6], with Mus musculus [7] and with Mus musculus [8] was Active. Moreover, the result with Mus musculus [9], in the assay on Mus musculus [10], in the assay on Mus musculus [12], with Mus musculus [13], in the assay with Mus musculus [14] and in the assay on Mus musculus [15] was Active. The Cp with Mus musculus [11] is 615 nM.
